In the library only some 4.5% were active in any assay of this set; here they are far more common.
TAAR1 antag – human TAAR1 antagonism. AID 624466. Q96RJ0. CHO RD-HGA16 TAAR1, Fluo-8 calcium fluorescence, antagonist. 360,000 tested, 1.5% active. inhibition, % at 3 µM;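 active = inhibition above a per-plate cutoff, the mean inhibition of test compounds on that plate plus 3 SD, cut at about 49% in these data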;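 also: 0% = DMSO plus EC80 beta-PEA response and 100% = DMSO alone without agonist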
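Test system – hTAAR1-expressing CHO RD-HGA16 cells, Gα16-coupled · Also added – β-PEA at EC80 concentration, post-compound challenge · Compound – 3 µM, single point · Incubation – dye loading 75 min at 37 °C, then 30 min room temperature · Measured by – Fluo-8 intracellular calcium dye fluorescence, real-time kinetic reads · Benchmarks – vehicle and agonist controls · Replicates – singlicate, one well per test compound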
TAAR1 agonist – agonists of human TAAR1; CHO RD-HGA16 TAAR1, Fluo-8 calcium fluorescence; vehicle wells 0%, saturating PEA agonist 100%; Q96RJ0; 360,000 tested, 0.99% active; activation, % at 3 µM; AID 624467;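 active = activation above the mean activation of all test compounds in the run plus 3 SD, cut at about 38% in these data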
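Signal – calcium-sensitive Fluo-8 signal, excitation 470-495, emission 515-575 nm · System – RD-HGA16 (CHO) cells co-expressing Gα16 and hTAAR1 · Incubation – 17-24 h seeding, 75 min 37 °C dye, 30 min RT · Compound dosing – 3 µM single concentration · Repeats – no replicates (n 1)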
GPR7 antagonist – blocks human GPR7 receptor signaling; P48145; inhibition, % at 4.4 µM; 290,000 tested, 1.1% active; GPR7-expressing cells, fluorescence antagonist assay; in the data active = inhibition above about 16%, passing the limit was not always enough;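 also: cells stimulated with the agonist NPW; 0% = agonist with vehicle and 100% = vehicle without agonist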
OX1R antag-1 – antagonists of human orexin 1 receptor (OX1R); O43613; OX1R-expressing cells, FRET antagonist read-out; inhibition, % at 6.6 µM; 330,000 tested, 1.8% active; AID 485270; in the data active = inhibition mostly above about 38%, no sharp cut-off; inactive = mostly below about 40%;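 also: 0% = agonist challenge alone and 100% = reference antagonist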
Target sequence (O43613 whole entry, looked up): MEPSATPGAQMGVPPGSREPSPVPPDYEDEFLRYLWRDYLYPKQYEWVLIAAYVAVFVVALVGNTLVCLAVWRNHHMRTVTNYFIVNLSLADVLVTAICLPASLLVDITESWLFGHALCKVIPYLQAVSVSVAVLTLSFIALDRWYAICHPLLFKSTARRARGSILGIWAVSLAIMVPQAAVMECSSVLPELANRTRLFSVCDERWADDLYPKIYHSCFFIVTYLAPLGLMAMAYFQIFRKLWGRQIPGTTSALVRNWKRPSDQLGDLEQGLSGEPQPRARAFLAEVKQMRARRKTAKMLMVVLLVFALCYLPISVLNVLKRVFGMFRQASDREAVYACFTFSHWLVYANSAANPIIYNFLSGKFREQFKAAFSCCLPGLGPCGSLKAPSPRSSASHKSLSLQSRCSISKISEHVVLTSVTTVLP
OX1R antag-2 – blocks the human orexin 1 receptor. 330,000 tested, 0.43% active. AID 434989. CHO/OX1R cells, Fluo-8 calcium fluorescence, orexin A. inhibition, % at 5 µM;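 active = inhibition above its plate's threshold, mean inhibition of all tested compounds on the plate plus 3 SD, cut at about 37% in these data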;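 also: 0% = orexin A challenge wells and 100% = SB-334867-A antagonist wells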
CHO parental Ca – signal in parental CHO cells, OX1R antagonist counter-screen. parental CHO-K1, ATP-induced calcium, Fluo-8 fluorescence. 330,000 tested, 0.63% active. AID 463079. inhibition, % at 5.6 µM;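 active = inhibition above that plate's mean sample inhibition plus 3 SD, cut at about 26% in these data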;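 also: 0% = ATP-challenged DMSO wells and 100% = DMSO wells without ATP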
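Material: Parental CHO cells | Reagent: ATP | Compound dosing: Single nominal dose of 5.6 µM per compound | Detection: Intracellular calcium via Fluo-8 no-wash fluorescent dye | Read-out: % inhibition of ATP-induced calcium mobilization | Benchmarks: Low control ATP plus DMSO, high control DMSO only | Replicates: Singlicate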
Starred values were filed as active, the others as inactive; · = no result given.

SMILES	TAAR1 antag	TAAR1 agonist	GPR7 antagonist	OX1R antag-1	OX1R antag-2	CHO parental Ca
CN(CCCNC(=O)Cn1c(=O)c2cccn2c2ccccc21)Cc1ccccc1	-14	1	-1	33	-17	-23
COc1ccc(OC)c(CCNC(=O)c2ccccc2NC(=O)C2=C(C)OCCS2)c1	8	0	-5	19	-27	-20
CN(C(=O)CCc1cn(C)c2ccccc12)c1ccc(Oc2cccnc2)cc1	24	-2	·	·	·	·
COc1ccc(-n2c(O)c(/C=N/NS(=O)(=O)c3cc(C)ccc3C)c3ccccc3c2=O)cc1OC	50*	42*	-16	25	10	2
CCC1Sc2ccc(S(=O)(=O)Nc3ccc(OC)c(OC)c3)cc2NC1=O (centres undefined)	11	11	10	24	46*	45*
COc1ccc2c(CN3CCN(Cc4ccccc4)CC3)cc(=O)oc2c1	2	-1	·	·	·	·
O=C1[C@H]2[C@@H](c3ccc(C(F)(F)F)cc3)N[C@]3(CCCN(Cc4ccc(C(F)(F)F)cc4)C3=O)[C@H]2C(=O)N1Cc1ccccc1	-18	3	·	·	·	·
CN1CCCCC(NC(=O)c2ccc(F)cc2)C1=O (centres undefined)	-3	1	·	·	·	·
COCc1ccc(CN2CCCC(C(=O)Nc3ccc(-c4cscn4)cc3)C2)o1 (centres undefined)	-1	3	-7	-3	-30	-15
COC(=O)CC#C[C@H](C)[C@@H](NS(=O)(=O)c1ccc([N+](=O)[O-])cc1)C(C)(C)C	-6	-2	·	·	·	·
CCC(=O)NC1=C(NC(C)c2ccccc2)C(=O)c2ccccc2C1=O (centres undefined)	0	4	-7	64*	-21	-12
O=C(CCSC1=NCCCN1)c1ccc(F)cc1	-13	8	·	·	·	·
CCc1ccc([C@@H]2CC=C(C(=O)O)[C@H](c3cccc(Cl)c3)N2S(=O)(=O)c2ccc(C)cc2)cc1	29	5	·	71*	22	-16
COCCN(C(=O)COC(=O)c1ccco1)c1c(N)n(Cc2ccccc2)c(=O)[nH]c1=O	-32	5	·	10	3	0
O=C(Nc1ccn(C2CCC(CO)O2)c(=O)n1)c1ccccc1 (centres undefined)	-43	2	·	·	·	·
CCc1ccc[n+](-c2[nH]c(=O)sc2/C=N/N=C(\[O-])c2ccncc2)c1	0	0	-5	40*	-14	-7
O=C(Nc1cccc(Cl)c1)C1CCCN(S(=O)(=O)c2ccc(F)cc2)C1 (centres undefined)	39	5	-4	42*	-5	-17
CC(C)CCOC(=O)C[N+](C)(C)CCOC1CC2CCC1(C)C2(C)C (centres undefined)	-5	-1	19*	5	-25	-13
C/C(Cn1nnc([N+](=O)[O-])n1)=N\NC(=O)c1ccccc1	-27	1	-11	32*	2	-17
CC(C)C(NCC(=O)Nc1ccccc1C(=O)NC1CC1)c1ccccc1 (centres undefined)	15	7	·	43*	16	-12
COc1cccc(/C=C2/SC(=S)N(CCCC(=O)Nc3ccc(O)cc3)C2=O)c1	-24	-1	-19	73*	10	-9
CCCN(CCC)C(=O)C1CCCN(S(=O)(=O)c2ccc3c(c2)oc(=O)n3C)C1 (centres undefined)	-5	1	2	39	-20	-19
COc1cccc(-c2cc(C(=O)Nc3ccc(OC)c(OC)c3)no2)c1	16	13	-5	84*	20	-17
CCS(=O)(=O)c1nc(S(=O)(=O)c2ccc(Cl)cc2)c(NCc2ccccn2)s1	12	1	12	8	-14	-23
CC1(C(=O)NS(=O)(=O)Cc2ccccc2)CCN1C(=O)C1(c2ccc(Cl)cc2)CCC1 (centres undefined)	-1	1	·	·	·	·
SMILES	TAAR1 antag	TAAR1 agonist	GPR7 antagonist	OX1R antag-1	OX1R antag-2	CHO parental Ca
Cc1ccccc1OCc1nnc(SC(C)C(=O)O)n1Cc1ccccc1 (centres undefined)	2	10	-2	63*	4	-20
CC1=[N+](C)c2c(ccc3cccnc23)C1(C)C	28	11	28*	·	·	·
O=S(=O)(NCC1CCCO1)c1cccc2nsnc12 (centres undefined)	0	11	3	41*	-3	4
COc1ccc(C(=O)OCC(=O)NC(=O)NC2CCCC2)cc1[N+](=O)[O-]	4	3	·	7	-10	-6
O=C(Nc1ccc(F)cc1F)C1CCCN1S(=O)(=O)c1ccc(-c2ccc(=O)[nH]n2)s1 (centres undefined)	-20	10	-11	13	-29	-18
C=CCNC(=O)c1ccc(Cn2cc(C(F)(F)F)ccc2=O)cc1	12	1	-2	31	-9	-12
COc1ccccc1-c1cccc(-c2nc(C(=O)Nc3nccs3)cc3c2[C@@H](CCO)N(C(=O)CC2CC2)C3)c1	51*	11	·	·	·	·
CN(C)S(=O)(=O)c1cccc(NC(=O)CNc2cccc(S(=O)(=O)N3CCCCC3)c2)c1	14	6	·	·	·	·
O=C(COC(=O)c1ccc2ccccc2c1O)NCc1ccccc1	3	-1	·	12	-28	-14
COc1cc(NC(=O)c2ccc(S(=O)(=O)N(C)c3ccccc3)cc2)cc(OC)c1	51*	0	·	-3	18	19
O=C(Nc1ccncc1)Nc1ccncc1	1	2	-8	3	3	-4
O=C1CSC(=Nc2cccc(Cl)c2Cl)N1	-3	0	-17	3	-12	-1
COc1ccc(-[n+]2c(C)cc(/C=C3\Sc4ccccc4N3C)cc2C)cc1	62*	32	31*	56*	31	46*
CCOC(=O)c1c(C)[nH]c(C)c1C(=O)COC(=O)c1cc2ccccc2cc1O	34	3	0	72*	0	-14
Cc1ccc(-c2csc(N3CCC(NS(=O)(=O)c4ccc5c(c4)OCCO5)CC3)n2)cc1	27	6	0	36	51*	55*
COc1ccccc1C1(O)CCN(CC(=O)Nc2nc(-c3ccccc3)cs2)CC1	53*	6	6	2	-20	0
O=C(Nc1cccnc1)c1cn(-c2ccccc2)nc1-c1cccs1	50*	11	3	18	-14	-15
O=C(Nc1ccc(-c2nc3ccccc3o2)cc1)C1CCCO1 (centres undefined)	5	4	-6	22	-17	-1
O=C(CSc1nnc(-c2cccs2)n1Cc1ccccc1)NCc1ccc2c(c1)OCO2	8	-1	2	62*	-23	-22
Cc1ccc(CCC(=O)Nc2ncc(Cc3cccc(Cl)c3Cl)s2)o1	-11	5	15	15	-6	1
CC1CCN(C(=O)COC(=O)c2cc3ccccc3oc2=O)CC1	-14	4	·	42*	-5	-11
O=C(O)c1c2c(nc3ccccc13)/C(=C/c1ccc(OC(F)F)cc1)CCC2	11	-2	5	35	8	7

Source: PubChem BioAssay (The Scripps Research Institute Molecular Screening Center)
